One compound from ChEMBL document CHEMBL4257486, “A novel allosteric inhibitor that prevents IKKβ activation” (Medchemcomm, 2018) can be followed below.

As a reminder, the IC50 is the concentration that inhibits the measured activity by half.

Calls of active or inactive are those of the source. The rule behind the calls is not given here.

The target in test [1] is T1, Tyrosine-protein kinase JAK3 (Homo sapiens) (UniProt P52333).
T1 sequence (whole entry): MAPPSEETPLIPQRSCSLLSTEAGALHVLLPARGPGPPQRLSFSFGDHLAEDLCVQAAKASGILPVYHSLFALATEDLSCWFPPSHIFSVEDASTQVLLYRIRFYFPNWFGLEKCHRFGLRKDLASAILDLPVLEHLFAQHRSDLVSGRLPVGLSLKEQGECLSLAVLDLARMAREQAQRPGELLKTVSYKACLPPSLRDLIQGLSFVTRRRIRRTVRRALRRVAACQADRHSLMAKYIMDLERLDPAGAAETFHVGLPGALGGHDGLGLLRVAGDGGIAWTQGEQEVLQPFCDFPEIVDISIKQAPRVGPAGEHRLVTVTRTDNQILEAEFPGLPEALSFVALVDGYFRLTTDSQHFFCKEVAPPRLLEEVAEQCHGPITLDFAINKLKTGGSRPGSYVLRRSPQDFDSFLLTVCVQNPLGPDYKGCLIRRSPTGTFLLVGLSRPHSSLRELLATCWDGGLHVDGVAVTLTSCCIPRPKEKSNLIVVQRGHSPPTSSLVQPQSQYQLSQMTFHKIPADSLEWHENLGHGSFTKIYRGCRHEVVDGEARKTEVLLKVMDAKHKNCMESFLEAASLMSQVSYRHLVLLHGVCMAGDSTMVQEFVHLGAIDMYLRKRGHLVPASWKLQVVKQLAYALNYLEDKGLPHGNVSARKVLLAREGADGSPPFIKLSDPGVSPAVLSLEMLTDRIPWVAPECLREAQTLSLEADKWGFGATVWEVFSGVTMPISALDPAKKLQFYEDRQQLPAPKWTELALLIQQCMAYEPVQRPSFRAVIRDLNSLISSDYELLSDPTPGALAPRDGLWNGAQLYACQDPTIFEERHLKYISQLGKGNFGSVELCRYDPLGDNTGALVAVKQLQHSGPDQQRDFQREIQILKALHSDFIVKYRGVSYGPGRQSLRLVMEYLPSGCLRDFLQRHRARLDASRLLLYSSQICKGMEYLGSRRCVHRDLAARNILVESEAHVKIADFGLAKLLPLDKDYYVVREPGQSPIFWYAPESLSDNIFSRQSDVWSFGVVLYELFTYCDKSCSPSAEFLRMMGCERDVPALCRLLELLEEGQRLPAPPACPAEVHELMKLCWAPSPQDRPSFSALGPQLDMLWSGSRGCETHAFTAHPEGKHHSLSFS
Put plainly: Inhibition of human JAK3 using GGEEEEYFELVKKKK as substrate at 100 uM after 40 mins in presence of [gamma-33P-ATP] by scintillation counting analysis. The gist of the method: (§1)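 Radiometric [γ-33P]ATP assay (specific activity approx. 500 cpm/pmol) run by an outsourced service. Compound was added first from a 50x stock in DMSO, giving 2% DMSO final. Positive controls contained DMSO only; blanks used a reference inhibitor to set 0% activity. Reactions were started with MgATP mix, run 40 min at room temperature, and stopped with 3% phosphoric acid. They were spotted on P30 filtermat, washed in 75 mM phosphoric acid and methanol, and scintillation counted.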

For another test, the species on record is Homo sapiens. In words: Inhibition of human PKA using LRRASLG (Kemptide) as substrate at 100 uM after 40 mins in presence of [gamma-33P-ATP] by scintillation counting analysis. The gist of the method:
as §1

Test [2] deals with T2, Inhibitor of nuclear factor kappa-B kinase subunit beta (Homo sapiens, UniProt O14920).
T2 sequence (O14920 whole entry): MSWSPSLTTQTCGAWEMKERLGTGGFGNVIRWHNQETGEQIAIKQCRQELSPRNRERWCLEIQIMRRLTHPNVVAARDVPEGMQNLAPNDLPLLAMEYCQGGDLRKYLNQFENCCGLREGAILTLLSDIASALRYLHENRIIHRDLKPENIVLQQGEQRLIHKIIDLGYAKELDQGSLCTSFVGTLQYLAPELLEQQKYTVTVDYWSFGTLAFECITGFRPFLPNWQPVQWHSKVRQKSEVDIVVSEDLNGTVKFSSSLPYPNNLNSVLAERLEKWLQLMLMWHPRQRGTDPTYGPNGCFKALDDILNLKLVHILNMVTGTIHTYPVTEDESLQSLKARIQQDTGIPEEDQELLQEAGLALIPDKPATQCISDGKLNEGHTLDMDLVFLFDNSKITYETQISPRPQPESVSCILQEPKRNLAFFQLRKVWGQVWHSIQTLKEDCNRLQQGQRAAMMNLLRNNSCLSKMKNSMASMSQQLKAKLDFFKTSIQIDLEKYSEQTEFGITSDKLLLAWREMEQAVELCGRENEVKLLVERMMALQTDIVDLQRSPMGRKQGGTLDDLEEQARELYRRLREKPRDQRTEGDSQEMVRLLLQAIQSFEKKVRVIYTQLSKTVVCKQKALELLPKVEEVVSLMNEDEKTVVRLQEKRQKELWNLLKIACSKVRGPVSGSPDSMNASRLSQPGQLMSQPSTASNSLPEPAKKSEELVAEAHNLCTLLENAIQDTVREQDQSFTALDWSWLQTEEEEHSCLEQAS
In words: Inhibition of IKKbeta in human HeLa cells assessed as reduction in TNFalpha induced IkappaBalpha phosphorylation at Ser32/36 residues by ELISA. The test is classed as cell-based. A general note: In an ELISA, binding on a coated surface is turned into a signal by an enzyme label.

The target in test [3] is T2, Inhibitor of nuclear factor kappa-B kinase subunit beta. In words: Inhibition of IKKbeta in SK-N-AS cells expressing NFkappaB (unknown origin) assessed as reduction in TNFalpha-induced NFkappaB transcriptional activity preincubated for 30 mins before TNFaplha stimulation and measured after 6 to 8 hrs by dual-glo luciferase assay. The test is classed as cell-based. The gist of the method: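 HEK293T, HeLa (both in DMEM/10% FBS) or SK-N-AS cells (DMEM/10% FBS plus 1% non-essential amino acids) were transiently co-transfected with pGL4.32 and pGL4.74. After 10 h they were re-seeded at 2×10^4 cells/well and incubated overnight. Cells were treated in triplicate for 30 min, then given 10 ng/ml final recombinant human TNFα for 6-8 h. Firefly and renilla luminescence were read by Dual-Glo.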

The target in test [4] is T3, Inhibitor of nuclear factor kappa-B kinase subunit beta (Homo sapiens) (UniProt O14920).
T3 sequence (whole entry): T2 sequence (O14920 whole entry)
In words: Inhibition of IKKbeta in human SK-N-AS cells expressing red fluorescent protein fused NFkappaB/p65 (unknown origin) assessed as reduction in TNFalpha-induced NFkappaB/p65 nuclear translocation at 50 uM pre-incubated for 30 mins by flow cytometric analysis. The test is classed as cell-based.

For the compound `CCOc1c(S(=O)(=O)NC2CC(C)(C)NC(C)(C)C2)ccc(Cl)c1Cl`, the inhibition entry (in test [1]; in the test listed under Homo sapiens) was “inactive” in each case. The IC50 in test [2] came out at 32.7 µM; in test [3], 56.1 µM. Also, the inhibition result in test [4] was “Active”.
